Experimental data as given in ChEMBL document CHEMBL1121929, “[(3-aryl-1,2-benzisoxazol-6-yl)oxy]acetic acids. A new diuretic series” (1982).

Tests used:
[1] = test system: Mus musculus; test: The diuretic activity was measured after oral administration in saline loaded mice at 64 mg/kg after 5 hr; format: functional, Urine
Method in brief: (§1)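 Mice were dosed orally with drug in 1% saline at 10 mL/kg, at 4 or 64 mg/kg, alongside a vehicle control. There were 10 mice per group, housed 5 per metabolic cage. Pooled urine was analysed for sodium by flame photometry and expressed as mean mequiv/kg/5 h.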

[2] = test system: Canis familiaris; test: Diuretic activity was measured after oral administration in conscious water loaded dogs at 20 mg/kg after 1 hr; format: functional, Canis lupus familiaris, Urine
Method in brief: (§2)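 Male mongrel dogs (20–25 kg) were given 20 mL/kg tap water by gavage about 15 h before drug, with water ad libitum overnight. On the test day they received 4 mL/kg tap water hourly for 7 h, and the bladder was emptied at each interval. Drug was gavaged in the 4 mL/kg water load after the third urine sample, with Tween 80 added when it was poorly soluble. Urinary Na+ was measured by flame photometry as the mean excretory rate (μequiv/kg) per interval per animal. Each dog was its own control, using the hour before dosing.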

[3] = test system: Mus musculus; test: The diuretic activity was measured after oral administration in saline loaded mice at 4 mg/kg after 5 hr; format: functional, Urine; method in brief: as §1
[4] = test system: Canis familiaris; test: The diuretic activity of compound was measured after oral administration in conscious water loaded dogs at 5 mg/kg after 4 hr; Micro equiv of Na+/kg; format: functional, Canis lupus familiaris, Urine; method in brief: as §2
[5] = test system: Canis familiaris; test: The diuretic activity of compound was measured after oral administration in conscious water loaded dogs at 5 mg/kg after 2 hr; Micro equiv of Na+/kg; format: functional, Canis lupus familiaris, Urine; method in brief: as §2
[6] = test system: Canis familiaris; test: The diuretic activity of compound was measured after oral administration in conscious water loaded dogs at 5 mg/kg after 1 hr; Micro equiv of Na+/kg; format: functional, Canis lupus familiaris, Urine; method in brief: as §2
[7] = test system: Canis familiaris; test: The diuretic activity of compound was measured after oral administration in conscious water loaded dogs at 5 mg/kg after 3 hr; Micro equiv of Na+/kg; format: functional, Canis lupus familiaris, Urine; method in brief: as §2
[8] = test system: Canis familiaris; test: The diuretic activity of compound was measured after oral administration in conscious water loaded dogs at 5 mg/kg after 5h; Micro equiv of Na+/kg; format: functional, Canis lupus familiaris, Urine; method in brief: as §2
[9] = test system: Canis familiaris; test: The diuretic activity of compound was measured after oral administration in conscious water loaded dogs at 5 mg/kg after 7h; Micro equiv of Na+/kg; format: functional, Canis lupus familiaris, Urine; method in brief: as §2

Row | SMILES | Oral diuretic activity [1] | Oral diuretic activity [2] | Oral diuretic activity [3] | also measured
1 | Cc1cccc(-c2noc3c(Cl)c(OCC(=O)O)ccc23)c1C | 0.02 m equiv [Na+] 5hr-1kg-1 | 219.9 u equiv of [Na+] kg-1 hr-1 | – | –
2 | Cc1ccc(-c2noc3c(Cl)c(OCC(=O)O)ccc23)o1 | 1.5 m equiv [Na+] 5hr-1kg-1 | 37.4 u equiv of [Na+] kg-1 hr-1 | 0.3 m equiv [Na+] 5hr-1kg-1 | –
3 | O=C(O)COc1ccc2c(-c3ccc(O)cc3F)noc2c1Cl | 0.6 m equiv [Na+] 5hr-1kg-1 | 43.5 u equiv of [Na+] kg-1 hr-1 | 0.5 m equiv [Na+] 5hr-1kg-1 | –
4 | O=C(O)COc1ccc2c(-c3ccc(Cl)c(Cl)c3)noc2c1Cl | 0.1 m equiv [Na+] 5hr-1kg-1 | 101.6 u equiv of [Na+] kg-1 hr-1 | 0.6 m equiv [Na+] 5hr-1kg-1 | –
5 | O=C(O)COc1ccc2c(-c3ccc(Cl)cc3)noc2c1Cl | 0.5 m equiv [Na+] 5hr-1kg-1 | 41.2 u equiv of [Na+] kg-1 hr-1 | 0.5 m equiv [Na+] 5hr-1kg-1 | –
6 | O=C(O)COc1c(Cl)cc2c(-c3ccccc3F)noc2c1Cl | 0.41 m equiv [Na+] 5hr-1kg-1 | 85.7 u equiv of [Na+] kg-1 hr-1 | – | –
7 | CCOC(=O)COc1ccc2c(-c3ccccc3F)noc2c1Cl | 1.48 m equiv [Na+] 5hr-1kg-1 | 39.1 u equiv of [Na+] kg-1 hr-1 | – | –
8 | O=C(O)COc1ccc2c(-c3cccs3)noc2c1Cl | 1 m equiv [Na+] 5hr-1kg-1 | 77.5 u equiv of [Na+] kg-1 hr-1 | 0.4 m equiv [Na+] 5hr-1kg-1 | –
9 | O=C(O)COc1cc(Cl)c2c(-c3ccccc3F)noc2c1 | 1.16 m equiv [Na+] 5hr-1kg-1 | 82.1 u equiv of [Na+] kg-1 hr-1 | 1.59 m equiv [Na+] 5hr-1kg-1 | –
10 | O=C(O)COc1ccc2c(-c3ccc4ccccc4c3)noc2c1Cl | 1.1 m equiv [Na+] 5hr-1kg-1 | 53.3 u equiv of [Na+] kg-1 hr-1 | 1.2 m equiv [Na+] 5hr-1kg-1 | –
11 | Cc1ccccc1-c1noc2c(Cl)c(OCC(=O)O)ccc12 | 1.76 m equiv [Na+] 5hr-1kg-1 | 66.9 u equiv of [Na+] kg-1 hr-1 | 0.02 m equiv [Na+] 5hr-1kg-1 | –
12 | O=C(O)COc1ccc2c(-c3ccccc3F)noc2c1 | 2.89 m equiv [Na+] 5hr-1kg-1 | 33.6 u equiv of [Na+] kg-1 hr-1 | – | –
13 | O=C(O)COc1ccc(-c2noc3ccccc23)c(Cl)c1Cl | 1.49 m equiv [Na+] 5hr-1kg-1 | 81.6 u equiv of [Na+] kg-1 hr-1 | 0.33 m equiv [Na+] 5hr-1kg-1 | –
14 | O=C(O)CSc1ccc2c(-c3ccccc3F)noc2c1Cl | 4.67 m equiv [Na+] 5hr-1kg-1 | 328.4 u equiv of [Na+] kg-1 hr-1 | 1.37 m equiv [Na+] 5hr-1kg-1 | –
15 | O=C(O)COc1cc2onc(-c3ccccc3F)c2cc1Cl | 0.2 m equiv [Na+] 5hr-1kg-1 | 49.8 u equiv of [Na+] kg-1 hr-1 | 0.6 m equiv [Na+] 5hr-1kg-1 | –
16 | O=C(O)COc1ccc2c(-c3ccccn3)noc2c1Cl | 1 m equiv [Na+] 5hr-1kg-1 | 61.2 u equiv of [Na+] kg-1 hr-1 | 0.5 m equiv [Na+] 5hr-1kg-1 | –
17 | O=C(O)COc1ccc2c(-c3ccccc3F)noc2c1I | 3.41 m equiv [Na+] 5hr-1kg-1 | 617.3 u equiv of [Na+] kg-1 hr-1 | 0.07 m equiv [Na+] 5hr-1kg-1 | –

Row | SMILES | Oral diuretic activity [1] | Oral diuretic activity [2] | Oral diuretic activity [3] | also measured
18 | O=C(O)COc1ccc2c(-c3ccc(F)cc3)noc2c1Cl | 0.4 m equiv [Na+] 5hr-1kg-1 | 178.7 u equiv of [Na+] kg-1 hr-1 | 0.4 m equiv [Na+] 5hr-1kg-1 | –
19 | O=C(O)COc1ccc2c(-c3ccc(Cl)cc3F)noc2c1Cl | 1.4 m equiv [Na+] 5hr-1kg-1 | 156.2 u equiv of [Na+] kg-1 hr-1 | 1.8 m equiv [Na+] 5hr-1kg-1 | –
20 | O=C(O)COc1cc2onc(-c3ccccc3F)c2cc1Br | 0.28 m equiv [Na+] 5hr-1kg-1 | – | 0.47 m equiv [Na+] 5hr-1kg-1 | –
21 | O=C(O)COc1ccc2c(-c3cccc(F)c3F)noc2c1Cl | 5.8 m equiv [Na+] 5hr-1kg-1 | 80 u equiv of [Na+] kg-1 hr-1 | – | –
22 | O=C(O)COc1ccc2c(-c3ccco3)noc2c1Cl | 0.6 m equiv [Na+] 5hr-1kg-1 | 199 u equiv of [Na+] kg-1 hr-1 | – | –
23 | O=C(O)COc1ccc2c(-c3ccccc3Cl)noc2c1Cl | 9.1 m equiv [Na+] 5hr-1kg-1 | 48.2 u equiv of [Na+] kg-1 hr-1 | 0.6 m equiv [Na+] 5hr-1kg-1 | –
24 | O=C(O)COc1ccc2c(-c3ccoc3)noc2c1Cl | 2.1 m equiv [Na+] 5hr-1kg-1 | 293 u equiv of [Na+] kg-1 hr-1 | 0.6 m equiv [Na+] 5hr-1kg-1 | –
25 | O=C(O)COc1ccc2c(-c3cc(F)ccc3F)noc2c1Cl | 8.3 m equiv [Na+] 5hr-1kg-1 | 926.2 u equiv of [Na+] kg-1 hr-1 | 2.2 m equiv [Na+] 5hr-1kg-1 | –
26 | Cc1ccc(-c2noc3c(Cl)c(OCC(=O)O)ccc23)cc1 | 0.6 m equiv [Na+] 5hr-1kg-1 | 29.3 u equiv of [Na+] kg-1 hr-1 | 0.8 m equiv [Na+] 5hr-1kg-1 | –
27 | Cc1ccc(-c2noc3c(Cl)c(OCC(=O)O)ccc23)s1 | 0.5 m equiv [Na+] 5hr-1kg-1 | 122.4 u equiv of [Na+] kg-1 hr-1 | – | –
28 | O=C(O)COc1ccc2c(-c3ccc(F)cc3F)noc2c1Cl | 0.9 m equiv [Na+] 5hr-1kg-1 | 41.7 u equiv of [Na+] kg-1 hr-1 | 0.7 m equiv [Na+] 5hr-1kg-1 | –
29 | O=C(O)COc1ccc2c(-c3cccc(F)c3)noc2c1Cl | 0.81 m equiv [Na+] 5hr-1kg-1 | 50.6 u equiv of [Na+] kg-1 hr-1 | 0.75 m equiv [Na+] 5hr-1kg-1 | –
30 | Cc1ccsc1-c1noc2c(Cl)c(OCC(=O)O)ccc12 | 0.7 m equiv [Na+] 5hr-1kg-1 | 97.7 u equiv of [Na+] kg-1 hr-1 | – | –
31 | O=C(O)COc1c(Cl)c(Cl)c2c(-c3ccccc3F)noc2c1Cl | 1.65 m equiv [Na+] 5hr-1kg-1 | 109 u equiv of [Na+] kg-1 hr-1 | 0.53 m equiv [Na+] 5hr-1kg-1 | –
32 | O=C(O)COc1ccc2c(-c3ccccc3)noc2c1Cl | 1.7 m equiv [Na+] 5hr-1kg-1 | 47.5 u equiv of [Na+] kg-1 hr-1 | 0.8 m equiv [Na+] 5hr-1kg-1 | –
33 | O=C(O)COc1ccc2c(-c3ccccc3F)noc2c1Br [BROCRINAT] | 11.53 m equiv [Na+] 5hr-1kg-1 | 1970.7 u equiv of [Na+] kg-1 hr-1 | 1.02 m equiv [Na+] 5hr-1kg-1 | Oral diuretic activity [4]: 869 u equiv of [Na+] kg-1; Oral diuretic activity [5]: 1083 u equiv of [Na+] kg-1; Oral diuretic activity [6]: 106.8 u equiv of [Na+] kg-1; Oral diuretic activity [7]: 1182.6 u equiv of [Na+] kg-1; Oral diuretic activity [8]: 503.3 u equiv of [Na+] kg-1
34 | O=C(O)COc1ccc(C(=O)c2cccs2)c(Cl)c1Cl [TICRYNAFEN] | 3.31 m equiv [Na+] 5hr-1kg-1 | 302.3 u equiv of [Na+] kg-1 hr-1 | 1.11 m equiv [Na+] 5hr-1kg-1 | Oral diuretic activity [4]: 77.4 u equiv of [Na+] kg-1; Oral diuretic activity [6]: 127.5 u equiv of [Na+] kg-1; Oral diuretic activity [9]: 21.2 u equiv of [Na+] kg-1; Oral diuretic activity [8]: 36.5 u equiv of [Na+] kg-1
